The results in this text go back to ChEMBL document CHEMBL1155807, “Synthesis, biological evaluation, and enzyme docking simulations of 1,5-diarylpyrrole-3-alkoxyethyl ethers as selective cyclooxygenase-2 inhibitors endowed with anti-inflammatory and antinociceptive activity” (J Med Chem, 2008).

pIC50: −log10 of the molar value. Calls of active or inactive are those of the source.

The test system of one assay is J774. Nature of the assay: Selectivity index, ratio of IC50 for mouse COX1 in mouse J774 cells to IC50 for mouse COX2 in LPS-stimulated mouse J774 cells. The format is cell-based. The essentials:
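The ratio is IC50(COX-1)/IC50(COX-2), both from J774 cells. For COX-1, cells were given a 15 min compound pretreatment and then 15 µM arachidonic acid for 30 min. For COX-2, cells were exposed to LPS (10 µg/mL) for 24 h with compound. In both, PGE2 was measured by radioimmunoassay and IC50 came from a sigmoidal fit of the means of three experiments.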

In assay [1] the target is T1, Prostaglandin G/H synthase 1 (Mus musculus, UniProt P22437).
T1 sequence (P22437 whole entry): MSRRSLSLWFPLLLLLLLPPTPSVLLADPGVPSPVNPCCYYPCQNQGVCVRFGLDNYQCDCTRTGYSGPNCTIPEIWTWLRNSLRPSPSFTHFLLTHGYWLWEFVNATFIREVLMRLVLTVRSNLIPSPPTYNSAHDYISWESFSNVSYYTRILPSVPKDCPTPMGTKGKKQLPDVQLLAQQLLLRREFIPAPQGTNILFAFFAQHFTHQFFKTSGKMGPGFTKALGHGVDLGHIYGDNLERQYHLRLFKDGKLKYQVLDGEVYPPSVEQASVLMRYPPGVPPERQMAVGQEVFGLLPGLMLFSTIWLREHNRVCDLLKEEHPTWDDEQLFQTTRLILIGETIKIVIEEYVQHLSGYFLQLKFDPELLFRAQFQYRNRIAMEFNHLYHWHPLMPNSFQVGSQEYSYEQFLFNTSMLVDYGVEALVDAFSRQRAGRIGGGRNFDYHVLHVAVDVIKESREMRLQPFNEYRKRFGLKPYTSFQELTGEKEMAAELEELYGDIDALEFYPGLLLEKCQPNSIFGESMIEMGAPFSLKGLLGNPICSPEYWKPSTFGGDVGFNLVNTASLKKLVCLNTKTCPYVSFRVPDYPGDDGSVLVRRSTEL
Nature of the assay: Inhibition of mouse COX1 in mouse J774 cells assessed as PGE2 production by radioimmunoassay. The format is cell-based.

For assay [2], the target named is T2, Prostaglandin G/H synthase 2 (Mus musculus, UniProt Q05769).
T2 sequence (Q05769 whole entry): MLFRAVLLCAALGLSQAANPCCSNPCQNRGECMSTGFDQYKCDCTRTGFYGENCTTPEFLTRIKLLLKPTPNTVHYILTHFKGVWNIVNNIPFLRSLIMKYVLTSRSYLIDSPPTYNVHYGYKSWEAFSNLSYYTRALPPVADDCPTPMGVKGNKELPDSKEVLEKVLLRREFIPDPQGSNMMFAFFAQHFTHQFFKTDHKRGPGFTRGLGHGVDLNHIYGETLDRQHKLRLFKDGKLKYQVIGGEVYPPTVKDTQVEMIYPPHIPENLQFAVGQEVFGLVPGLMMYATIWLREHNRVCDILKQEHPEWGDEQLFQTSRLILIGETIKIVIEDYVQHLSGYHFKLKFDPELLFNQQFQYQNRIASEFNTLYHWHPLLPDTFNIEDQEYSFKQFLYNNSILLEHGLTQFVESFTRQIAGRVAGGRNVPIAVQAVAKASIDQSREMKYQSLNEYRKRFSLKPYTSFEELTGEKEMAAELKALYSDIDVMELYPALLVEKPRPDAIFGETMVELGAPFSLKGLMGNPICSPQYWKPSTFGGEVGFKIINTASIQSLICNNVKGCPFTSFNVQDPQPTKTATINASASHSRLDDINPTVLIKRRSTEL
Nature of the assay: Inhibition of mouse COX2 in LPS-stimulated mouse J774 cells assessed as PGE2 production by radioimmunoassay. The format is cell-based. Put shortly:
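J774 cells in serum-free medium were stimulated with E. coli LPS (10 µg/mL) for 24 h to induce COX-2, with or without compound present. Supernatant PGE2 was measured by radioimmunoassay. Percent inhibition was taken against control; triplicate wells, mean of three experiments; IC50 from a variable-slope sigmoidal fit.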

In assay [3] the test system is Rattus norvegicus. The assay is described as follows: Antiinflammatory activity against carrageenan-induced hyperalgesia in rat assessed as paw pressure at 20 mg/kg, po after 30 mins. The format is functional. Put shortly:
(§1)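 Rats received carrageenan (0.1 mL, 1%) intraplantar 4 h before the test, then compound at 20 mg/kg po. Nociceptive threshold was measured with an analgesimeter (Leighton method) before and 30, 60 and 120 min after treatment, with a 250 g cutoff. Groups had 5-6 rats; mean ± SEM, ANOVA with Fisher's PLSD post hoc.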

For assay [4], the system named is Rattus norvegicus. The assay is described as follows: Antiinflammatory activity against carrageenan-induced hyperalgesia in rat assessed as paw pressure at 20 mg/kg, po after 60 mins. The format is functional. Put shortly: as §1
In assay [5] the test system is Rattus norvegicus. The assay is described as follows: Antiinflammatory activity against carrageenan-induced hyperalgesia in rat assessed as paw pressure at 20 mg/kg, po after 120 mins. The format is functional. Put shortly: as §1
Assay [6] deals with Rattus norvegicus. The assay is described as follows: Antiinflammatory activity against carrageenan-induced edema in rat assessed as paw volume at 20 mg/kg, po […]. The format is functional. Put shortly:
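Carrageenan (0.1 mL of 1.0%) was injected intraplantar into Sprague-Dawley or Wistar rats (150-200 g). Compound was given po at 20 mg/kg 3 h 30 min after carrageenan. Right hind paw volume was measured by plethysmometer 4 h after carrageenan and compared with saline/carrageenan controls. Values are in mL, with 5-6 rats per group.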

In assay [7] the test system is Mus musculus. Nature of the assay: Antinociceptive activity against acetic acid-induced abdominal constriction in Swiss albino mouse assessed as number of writhes at 10 mg/kg, po. The format is functional, Abdomen. Put shortly:
(§2)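 Male Swiss albino mice (23-25 g) were dosed per os, with CMC as vehicle, 30 min before 0.6% acetic acid. Stretching movements were counted for 10 min, starting 5 min after acetic acid (Koster method). Results are mean ± SEM; ANOVA with Fisher's PLSD, versus vehicle-treated mice.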

The subject of assay [8] is Mus musculus. The assay is described as follows: Antinociceptive activity against acetic acid-induced abdominal constriction in Swiss albino mouse assessed as number of writhes at 20 mg/kg, po. The format is functional, Abdomen. The essentials: as §2
For assay [9], the system named is Mus musculus. Nature of the assay: Antinociceptive activity against acetic acid-induced abdominal constriction in Swiss albino mouse assessed as reduction in number of writhes at 20 mg/kg, po. The format is functional, organism-based. The arrangement: dose 20 mg/kg. Particulars: Abdomen. The essentials: as §2
A further assay is filed under the species Homo sapiens. The assay is described as follows: Selectivity index, ratio of IC50 for human COX1 to IC50 for human COX2 by whole blood assay. Put shortly: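 Human whole blood from three healthy donors (no NSAID for 2 weeks); compounds in DMSO at final 0.01–1000 µM. COX-2: heparinized blood from aspirin-pretreated donors (300 mg, 48 h) with LPS 10 µg/mL, 24 h, 37 °C; plasma PGE2 by RIA. COX-1: blood clotted 1 h, 37 °C; serum TXB2 by RIA. Mean % inhibition vs vehicle; IC50(COX-1)/IC50(COX-2).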

In assay [10] the target is T3, Prostaglandin G/H synthase 2 (Homo sapiens, UniProt P35354).
T3 sequence (P35354 whole entry): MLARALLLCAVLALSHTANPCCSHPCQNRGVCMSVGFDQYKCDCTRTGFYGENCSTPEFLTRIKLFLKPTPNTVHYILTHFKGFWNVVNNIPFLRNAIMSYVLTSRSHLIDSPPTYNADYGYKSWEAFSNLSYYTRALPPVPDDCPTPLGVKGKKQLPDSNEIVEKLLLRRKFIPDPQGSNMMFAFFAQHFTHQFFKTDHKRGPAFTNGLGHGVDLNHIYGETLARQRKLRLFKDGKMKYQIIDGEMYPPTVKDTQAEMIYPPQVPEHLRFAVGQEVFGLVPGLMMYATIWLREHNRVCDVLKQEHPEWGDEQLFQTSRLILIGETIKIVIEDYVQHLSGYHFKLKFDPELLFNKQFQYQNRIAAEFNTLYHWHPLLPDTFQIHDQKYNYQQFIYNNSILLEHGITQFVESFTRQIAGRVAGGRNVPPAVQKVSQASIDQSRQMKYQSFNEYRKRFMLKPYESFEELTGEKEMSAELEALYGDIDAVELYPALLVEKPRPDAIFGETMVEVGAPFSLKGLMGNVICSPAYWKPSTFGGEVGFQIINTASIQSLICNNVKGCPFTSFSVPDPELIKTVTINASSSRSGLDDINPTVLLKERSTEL
The assay is described as follows: Inhibition of COX2 in human whole blood assessed as effect on thrombin-induced TXB2 production. The format is tissue-based.

In assay [11] the target is Prostaglandin G/H synthase 1 (Homo sapiens, UniProt P23219). Nature of the assay: Inhibition of COX1 in human whole blood allowed to clot assessed as TXB2 production.
Sequence of Prostaglandin G/H synthase 1 (Homo sapiens, UniProt P23219) (P23219 whole entry): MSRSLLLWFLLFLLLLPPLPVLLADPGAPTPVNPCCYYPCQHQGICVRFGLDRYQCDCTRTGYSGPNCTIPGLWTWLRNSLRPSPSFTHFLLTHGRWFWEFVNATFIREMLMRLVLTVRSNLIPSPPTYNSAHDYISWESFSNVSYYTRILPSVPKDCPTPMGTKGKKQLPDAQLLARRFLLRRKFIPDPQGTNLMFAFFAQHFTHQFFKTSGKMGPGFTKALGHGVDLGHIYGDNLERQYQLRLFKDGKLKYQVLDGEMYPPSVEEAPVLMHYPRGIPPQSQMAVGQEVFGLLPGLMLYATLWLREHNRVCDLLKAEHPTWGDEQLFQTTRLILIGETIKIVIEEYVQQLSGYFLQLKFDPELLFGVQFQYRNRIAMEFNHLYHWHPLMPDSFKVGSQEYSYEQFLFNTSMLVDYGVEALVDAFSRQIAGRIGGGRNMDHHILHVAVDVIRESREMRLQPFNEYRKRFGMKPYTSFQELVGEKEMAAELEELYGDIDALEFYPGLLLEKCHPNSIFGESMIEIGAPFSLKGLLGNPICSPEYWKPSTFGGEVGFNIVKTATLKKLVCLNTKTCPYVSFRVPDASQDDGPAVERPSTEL

As for `CCOC(=O)Cc1cc(-c2ccc(S(C)(=O)=O)cc2)n(-c2ccc(C(F)(F)F)cc2)c1C`, the Ratio IC50 in the assay with J774 was > 1600.

For the molecule `CCOC(=O)Cc1cc(-c2ccc(S(C)(=O)=O)cc2)n(-c2ccc(C)cc2)c1C`, the Ratio IC50 in the assay with J774 is > 208.

As to `CCOCCc1cc(-c2ccc(S(C)(=O)=O)cc2)n(-c2ccc(F)cc2)c1C`, the pIC50 in assay [1] is < 4.00; in assay [2], 7.33. Further, the Ratio IC50 in the assay on J774 is > 2130.

`CCCOCCc1cc(-c2ccc(S(C)(=O)=O)cc2)n(-c2ccc(F)cc2)c1C`: the values for the pIC50 in assay [1] and in assay [2] were < 4.00 and 7.52, respectively. Also, in the assay with J774, the Ratio IC50 is > 3330. Further, the Activity with Rattus norvegicus [3] was 52.4 g; with Rattus norvegicus [4] it was 56.8 g; with Rattus norvegicus [5] it was 52.7 g; in the assay on Rattus norvegicus [6] it was 1.45 mL; in the assay with Mus musculus [7], 38.1; with Mus musculus [8] it was 16.7. In addition, the outcome in the assay on Mus musculus [9] was Active.

For `CS(=O)(=O)c1ccc(C2=C(c3ccccc3)C(=O)OC2)cc1`, the Ratio IC50 in the assay filed under Homo sapiens was > 200.

On to `CCCOCCc1cc(-c2ccc(S(C)(=O)=O)cc2)n(-c2ccccc2)c1C`, for which the pIC50 in assay [1] is < 4.00; in assay [2], 7.74; in assay [10], 5.89; in [11], 4.07. Besides, the results for the Ratio IC50 with J774 and in the assay filed under Homo sapiens were > 5560 and 66, respectively. In addition, the Activity in the assay with Rattus norvegicus [3] is 56.3 g; in the assay on Rattus norvegicus [4] it was 59.4 g; with Rattus norvegicus [5], 50.6 g; with Rattus norvegicus [6], 1.41 mL; in the assay with Mus musculus [7], 27.43; in the assay on Mus musculus [8], 13.6. In the assay on Mus musculus [9], the outcome was Active.

On to `COCCc1cc(-c2ccc(S(C)(=O)=O)cc2)n(-c2ccc(C(F)(F)F)cc2)c1C`, for which the results for the pIC50 in assay [1] and in assay [2] were < 4.00 and 7.31, respectively. Further, the Ratio IC50 in the assay with J774 was > 2040.

For `CCCOCCc1cc(-c2ccc(S(C)(=O)=O)cc2)n(-c2ccc(C(F)(F)F)cc2)c1C`, the figures for the pIC50 in [1] and in [2] were < 4.00 and 6.96, respectively. For the same molecule, in the assay on J774, the Ratio IC50 is > 909.

Take `CCOC(=O)Cc1cc(-c2ccc(S(C)(=O)=O)cc2)n(-c2ccccc2)c1C`: the Ratio IC50 with J774 is > 2500.

For the molecule `COCCc1cc(-c2ccc(S(C)(=O)=O)cc2)n(-c2ccc(F)cc2)c1C`, the negative-log IC50 (pIC50) in [1] was < 4.00; in assay [2], 7.74. Also, the Ratio IC50 in the assay with J774 was > 5560.

As to `COCCc1cc(-c2ccc(S(C)(=O)=O)cc2)n(-c2ccccc2)c1C`, the pIC50 was < 4.00 in assay [1] and 7.32 in assay [2]. Also, in the assay with J774, the Ratio IC50 was > 2080.

As for `CCOCCc1cc(-c2ccc(S(C)(=O)=O)cc2)n(-c2ccc(C(F)(F)F)cc2)c1C`, the pIC50 in assay [1] was < 4.00; in [2] it was 7.07. Moreover, the Ratio IC50 in the assay with J774 was > 1180.

`CCOCCc1cc(-c2ccc(S(C)(=O)=O)cc2)n(-c2ccccc2)c1C`: the pIC50 in [1] was < 4.00; in [2], 7.82. In addition, the Ratio IC50 with J774 is > 6670. Besides, the Activity in the assay on Rattus norvegicus [3] came to 59.6 g; in the assay with Rattus norvegicus [4], 53.8 g; with Rattus norvegicus [5], 49.1 g; in the assay on Rattus norvegicus [6] it was 1.37 mL; in the assay on Mus musculus [7] it was 26.5; with Mus musculus [8], 11.4. Moreover, the outcome in the assay on Mus musculus [9] was Active.
